What was measured:
[1] = molecular target: Disintegrin and metalloproteinase domain-containing protein 17 (Homo sapiens, UniProt P78536); assay: Inhibition of TACE
[2] = system: Blood; assay: Antiinflammatory activity in human whole blood assessed as inhibition of LPS-induced TNFalpha production after 3.5 hrs by ELISA; type: functional
Outline: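 Human whole blood, diluted 1:1 in serum-free RPMI with L-glutamine, Pen-Strep and HEPES, is preincubated with compound for 1 h at 37 °C. It is then stimulated with LPS. Supernatant is harvested after 3.5 h incubation, and TNF-α concentration is measured by ELISA.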

[3] = molecular target: Matrix metalloproteinase-9 (Homo sapiens, UniProt P14780); assay: Inhibition of MMP9
Chain of Matrix metalloproteinase-9 (P14780 whole entry): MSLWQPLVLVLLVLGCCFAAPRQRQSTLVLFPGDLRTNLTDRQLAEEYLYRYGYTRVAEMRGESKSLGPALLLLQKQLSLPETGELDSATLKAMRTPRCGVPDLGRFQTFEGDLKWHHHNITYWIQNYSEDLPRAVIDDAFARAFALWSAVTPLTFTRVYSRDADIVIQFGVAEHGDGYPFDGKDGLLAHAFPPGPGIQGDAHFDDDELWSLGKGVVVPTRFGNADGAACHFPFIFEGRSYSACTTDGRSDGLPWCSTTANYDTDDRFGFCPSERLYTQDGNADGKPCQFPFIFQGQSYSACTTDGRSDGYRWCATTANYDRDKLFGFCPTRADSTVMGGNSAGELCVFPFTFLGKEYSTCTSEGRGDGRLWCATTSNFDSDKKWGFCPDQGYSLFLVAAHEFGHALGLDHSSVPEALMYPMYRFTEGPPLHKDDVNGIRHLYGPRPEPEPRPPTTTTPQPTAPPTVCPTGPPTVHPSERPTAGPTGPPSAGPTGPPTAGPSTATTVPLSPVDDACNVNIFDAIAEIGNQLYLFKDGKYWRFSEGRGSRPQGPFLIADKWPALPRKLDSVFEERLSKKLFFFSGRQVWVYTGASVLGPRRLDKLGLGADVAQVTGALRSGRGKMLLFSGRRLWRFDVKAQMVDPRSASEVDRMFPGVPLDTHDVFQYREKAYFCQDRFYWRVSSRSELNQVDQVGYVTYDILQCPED

[4] = molecular target: 72 kDa type IV collagenase (Homo sapiens, UniProt P08253); assay: Inhibition of MMP2
Chain of 72 kDa type IV collagenase (P08253 whole entry): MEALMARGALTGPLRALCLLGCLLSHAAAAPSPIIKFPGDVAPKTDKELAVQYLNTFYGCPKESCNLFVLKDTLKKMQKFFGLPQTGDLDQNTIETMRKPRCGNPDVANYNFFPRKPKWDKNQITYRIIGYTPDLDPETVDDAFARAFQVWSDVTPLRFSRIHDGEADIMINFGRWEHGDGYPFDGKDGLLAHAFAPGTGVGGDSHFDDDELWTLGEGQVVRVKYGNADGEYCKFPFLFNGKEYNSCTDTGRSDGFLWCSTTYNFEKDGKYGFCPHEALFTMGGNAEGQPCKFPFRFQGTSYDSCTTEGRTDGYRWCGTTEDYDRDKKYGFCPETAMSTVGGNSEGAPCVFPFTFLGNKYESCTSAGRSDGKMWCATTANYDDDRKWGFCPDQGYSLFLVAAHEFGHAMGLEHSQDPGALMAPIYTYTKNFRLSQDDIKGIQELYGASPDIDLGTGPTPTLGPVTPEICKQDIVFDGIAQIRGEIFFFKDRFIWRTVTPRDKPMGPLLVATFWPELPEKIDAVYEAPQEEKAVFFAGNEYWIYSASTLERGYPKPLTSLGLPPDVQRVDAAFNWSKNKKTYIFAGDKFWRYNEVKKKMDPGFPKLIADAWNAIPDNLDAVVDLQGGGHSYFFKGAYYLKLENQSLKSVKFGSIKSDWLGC

[5] = AUC in monkey at 3 mg/kg, po; type: ADME, organism-based, Macaca mulatta; design: dose 3 mg/kg, route oral; details: rhesus monkey, plasma
Outline: (§1)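 Compound dosed as its Na+ salt, intravenously or orally, at the dose given in each line. AUC is reported in uM.h.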

[6] = molecular target: T1, Disintegrin and metalloproteinase domain-containing protein 10 (Homo sapiens, UniProt O14672); assay: Inhibition of ADAM10
T1 sequence (O14672 whole entry): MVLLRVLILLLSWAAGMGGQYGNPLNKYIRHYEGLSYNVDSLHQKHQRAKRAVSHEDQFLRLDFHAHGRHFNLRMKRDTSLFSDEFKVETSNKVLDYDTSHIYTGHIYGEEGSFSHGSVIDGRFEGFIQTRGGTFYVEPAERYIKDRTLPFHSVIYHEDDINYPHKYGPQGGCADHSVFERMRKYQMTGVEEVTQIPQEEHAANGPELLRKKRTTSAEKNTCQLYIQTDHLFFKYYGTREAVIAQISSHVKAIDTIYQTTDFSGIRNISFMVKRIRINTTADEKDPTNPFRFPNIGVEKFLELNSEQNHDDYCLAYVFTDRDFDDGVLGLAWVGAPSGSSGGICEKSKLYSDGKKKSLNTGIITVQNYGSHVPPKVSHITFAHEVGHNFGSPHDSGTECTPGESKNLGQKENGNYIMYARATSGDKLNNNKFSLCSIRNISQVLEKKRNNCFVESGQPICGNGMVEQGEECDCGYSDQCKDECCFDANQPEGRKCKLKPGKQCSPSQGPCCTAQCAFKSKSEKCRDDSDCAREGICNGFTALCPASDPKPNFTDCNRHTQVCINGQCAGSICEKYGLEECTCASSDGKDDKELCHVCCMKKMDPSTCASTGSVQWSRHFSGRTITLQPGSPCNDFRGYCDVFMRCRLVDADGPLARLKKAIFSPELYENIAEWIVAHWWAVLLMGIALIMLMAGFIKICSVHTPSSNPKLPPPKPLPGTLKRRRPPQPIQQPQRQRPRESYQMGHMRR

[7] = AUC in dog at 5 mg/kg, po; type: ADME, organism-based, Canis lupus familiaris; design: dose 5 mg/kg, route oral; details: plasma
[8] = Tmax in monkey at 3 mg/kg, po; type: ADME, organism-based, Macaca mulatta; design: dose 3 mg/kg, route oral; details: rhesus monkey, in vivo
[9] = AUC in rat at 10 mg/kg, po; type: ADME, organism-based; design: dose 10 mg/kg, route oral; details: plasma; outline: as §1
[10] = molecular target: Collagenase 3 (Homo sapiens, UniProt P45452); assay: Inhibition of MMP13
[11] = Half life in rat at 3 mg/kg, iv; type: ADME, organism-based; design: dose 3 mg/kg, route intravenous; details: in vivo
[12] = Tmax in rat at 10 mg/kg, po; type: ADME, organism-based; design: dose 10 mg/kg, route oral; details: in vivo
[13] = Clearance in monkey at 1 mg/kg, iv; type: ADME, organism-based, Macaca mulatta; design: dose 1 mg/kg, route intravenous; details: rhesus monkey, in vivo
[14] = AUC in monkey at 1 mg/kg, iv; type: ADME, organism-based, Macaca mulatta; design: dose 1 mg/kg, route intravenous; details: rhesus monkey, plasma; outline: as §1
[15] = Tmax in dog at 5 mg/kg, po; type: ADME, organism-based, Canis lupus familiaris; design: dose 5 mg/kg, route oral; details: in vivo
[16] = Half life in monkey at 1 mg/kg, iv; type: ADME, organism-based, Macaca mulatta; design: dose 1 mg/kg, route intravenous; details: rhesus monkey, in vivo
[17] = molecular target: T2, Interstitial collagenase (Homo sapiens, UniProt P03956); assay: Inhibition of MMP1
T2 sequence (P03956 whole entry): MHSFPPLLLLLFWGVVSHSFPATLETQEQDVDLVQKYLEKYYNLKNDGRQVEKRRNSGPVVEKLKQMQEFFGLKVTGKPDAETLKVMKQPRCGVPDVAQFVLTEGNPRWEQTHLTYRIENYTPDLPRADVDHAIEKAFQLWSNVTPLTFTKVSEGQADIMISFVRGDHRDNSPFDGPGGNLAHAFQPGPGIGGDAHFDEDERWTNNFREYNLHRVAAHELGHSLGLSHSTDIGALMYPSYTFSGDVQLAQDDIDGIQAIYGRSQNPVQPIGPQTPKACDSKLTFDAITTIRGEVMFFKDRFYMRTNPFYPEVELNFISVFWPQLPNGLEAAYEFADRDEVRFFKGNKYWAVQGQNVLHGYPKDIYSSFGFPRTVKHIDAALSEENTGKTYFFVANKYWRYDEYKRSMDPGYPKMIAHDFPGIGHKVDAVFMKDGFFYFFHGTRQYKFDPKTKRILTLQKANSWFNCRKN

[18] = Oral bioavailability in dog at 5 mg/kg; type: ADME, organism-based, Canis lupus familiaris; details: in vivo
[19] = Half life in dog at 0.5 mg/kg, iv; type: ADME, organism-based, Canis lupus familiaris; design: dose 0.5 mg/kg, route intravenous; details: in vivo
[20] = Clearance in rat at 3 mg/kg, iv; type: ADME, organism-based; design: dose 3 mg/kg, route intravenous; details: in vivo
[21] = Oral bioavailability in rat at 10 mg/kg; type: ADME, organism-based; details: in vivo
[22] = molecular target: T3, Matrilysin (Homo sapiens, UniProt P09237); assay: Inhibition of MMP7
T3 sequence (P09237 whole entry): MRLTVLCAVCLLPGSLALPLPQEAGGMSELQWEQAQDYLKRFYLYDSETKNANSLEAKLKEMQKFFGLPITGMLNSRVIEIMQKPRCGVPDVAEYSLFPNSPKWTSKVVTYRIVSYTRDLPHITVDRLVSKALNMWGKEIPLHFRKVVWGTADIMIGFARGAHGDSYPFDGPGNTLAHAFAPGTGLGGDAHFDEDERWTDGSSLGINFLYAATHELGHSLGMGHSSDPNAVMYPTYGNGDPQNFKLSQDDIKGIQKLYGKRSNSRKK

[23] = AUC in rat at 3 mg/kg, iv; type: ADME, organism-based; design: dose 3 mg/kg, route intravenous; details: plasma; outline: as §1
[24] = AUC in dog at 0.5 mg/kg, iv; type: ADME, organism-based, Canis lupus familiaris; design: dose 0.5 mg/kg, route intravenous; details: plasma
[25] = Oral bioavailability in monkey at 3 mg/kg; type: ADME, organism-based, Macaca mulatta; details: rhesus monkey, in vivo
[26] = Clearance in dog at 0.5 mg/kg, iv; type: ADME, organism-based, Canis lupus familiaris; design: dose 0.5 mg/kg, route intravenous; details: in vivo
[27] = molecular target: Stromelysin-1 (Homo sapiens, UniProt P08254); assay: Inhibition of MMP3
Chain of Stromelysin-1 (P08254 whole entry): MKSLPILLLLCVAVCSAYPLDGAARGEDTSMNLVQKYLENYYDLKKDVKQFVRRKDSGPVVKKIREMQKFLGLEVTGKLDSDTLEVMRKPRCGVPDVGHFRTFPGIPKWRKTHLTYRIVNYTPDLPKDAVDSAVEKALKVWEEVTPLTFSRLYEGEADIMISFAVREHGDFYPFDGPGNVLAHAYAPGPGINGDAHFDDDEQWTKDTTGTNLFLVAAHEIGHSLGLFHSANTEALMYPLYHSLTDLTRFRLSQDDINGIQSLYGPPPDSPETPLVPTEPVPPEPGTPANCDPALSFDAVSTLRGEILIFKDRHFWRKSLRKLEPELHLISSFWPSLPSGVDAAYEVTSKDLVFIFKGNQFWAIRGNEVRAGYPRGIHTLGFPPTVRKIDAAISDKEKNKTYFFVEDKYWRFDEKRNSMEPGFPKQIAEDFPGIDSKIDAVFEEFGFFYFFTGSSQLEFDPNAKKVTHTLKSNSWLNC

Chain of Disintegrin and metalloproteinase domain-containing protein 17 (P78536 whole entry, the tested form may be a part): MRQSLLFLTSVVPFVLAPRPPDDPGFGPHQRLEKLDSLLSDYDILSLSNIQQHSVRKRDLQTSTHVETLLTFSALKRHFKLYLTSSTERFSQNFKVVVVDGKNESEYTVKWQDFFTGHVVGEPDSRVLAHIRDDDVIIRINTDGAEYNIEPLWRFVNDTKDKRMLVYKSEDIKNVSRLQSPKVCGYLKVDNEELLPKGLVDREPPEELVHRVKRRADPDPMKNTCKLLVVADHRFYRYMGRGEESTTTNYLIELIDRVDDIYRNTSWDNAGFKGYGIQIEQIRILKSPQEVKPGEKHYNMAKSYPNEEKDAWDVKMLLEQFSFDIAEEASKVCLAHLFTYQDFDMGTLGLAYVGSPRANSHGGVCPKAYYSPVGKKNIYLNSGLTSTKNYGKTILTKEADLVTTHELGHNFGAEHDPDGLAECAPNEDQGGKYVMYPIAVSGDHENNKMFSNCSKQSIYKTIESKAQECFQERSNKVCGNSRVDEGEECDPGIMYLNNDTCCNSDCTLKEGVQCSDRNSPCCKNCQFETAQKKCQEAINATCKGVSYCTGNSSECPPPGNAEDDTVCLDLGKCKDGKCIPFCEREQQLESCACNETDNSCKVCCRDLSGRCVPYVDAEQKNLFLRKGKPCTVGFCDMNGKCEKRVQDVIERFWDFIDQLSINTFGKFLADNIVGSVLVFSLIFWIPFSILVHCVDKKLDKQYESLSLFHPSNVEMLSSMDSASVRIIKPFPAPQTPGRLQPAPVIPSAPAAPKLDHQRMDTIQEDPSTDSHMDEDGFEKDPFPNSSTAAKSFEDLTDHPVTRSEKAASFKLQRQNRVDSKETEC

COc1ccc2c(c1)C(=O)N(C[C@@]1(C#Cc3ccc4[nH]ccc4c3)NC(=O)NC1=O)C2
Ki [1]: 0.17 nM | Activity [2]: 751 nM

COc1ccc2c(c1)C(=O)N(C[C@@]1(C#Cc3cccnc3)NC(=O)NC1=O)C2
IC50 [3]: 1010 nM | IC50 [4]: 431 nM | AUC [5]: 2.6 µM·h | IC50 [6]: 22 nM | AUC [7]: 1.1 µM·h | Tmax [8]: 1.2 h | AUC [9]: 4 µM·h | IC50 [10]: 2920 nM | half-life [11]: 2.2 h | Tmax [12]: 2.2 h | clearance [13]: 217 mL/min/kg | AUC [14]: 3.8 µM·h | Tmax [15]: 6 min | half-life [16]: 2.4 h | Ki [1]: 0.62 nM | IC50 [17]: 5200 nM | bioavailability [18]: 9% | Activity [2]: 220 nM | half-life [19]: 0.9 h | clearance [20]: 317 mL/min/kg | bioavailability [21]: 15% | IC50 [22]: > 40000 nM | AUC [23]: 7.3 µM·h | AUC [24]: 1.3 µM·h | bioavailability [25]: 23% | clearance [26]: 317 mL/min/kg | IC50 [27]: 5800 nM

CCN1CCN(c2ccc(O)c(-c3ccc(C#C[C@]4(CN5Cc6ccc(OC)cc6C5=O)NC(=O)NC4=O)cc3F)n2)CC1
Ki [1]: 0.1 nM | Activity [2]: 40 nM

COc1ccc2c(c1)C(=O)N(C[C@@]1(C#Cc3ccc(C(N)=O)cc3)NC(=O)NC1=O)C2
Ki [1]: 0.56 nM | Activity [2]: 165 nM

COc1ccc2c(c1)C(=O)N(C[C@@]1(C#Cc3ccc(C(C)=O)cc3)NC(=O)NC1=O)C2
Ki [1]: 0.5 nM | Activity [2]: 352 nM

COc1ccc2c(c1)C(=O)N(C[C@@]1(C#Cc3ccc(CC4CCN(C)CC4)nc3)NC(=O)NC1=O)C2
Ki [1]: 0.47 nM | Activity [2]: 195 nM

COc1ccc2c(c1)C(=O)N(C[C@@]1(C#Cc3ccc4cc[nH]c4c3)NC(=O)NC1=O)C2
Ki [1]: 0.19 nM | Activity [2]: 2965 nM

COc1ccc2c(c1)C(=O)N(C[C@@]1(C#Cc3ccc4[nH]c(=O)[nH]c4c3)NC(=O)NC1=O)C2
Ki [1]: 0.53 nM | Activity [2]: 240 nM

CCN1CCN(/C(=N\O)c2ccc(C#C[C@]3(CN4Cc5ccc(OC)cc5C4=O)NC(=O)NC3=O)cc2)CC1
Ki [1]: 0.16 nM | Activity [2]: 20 nM

COc1ccc2c(c1)C(=O)N(C[C@@]1(C#Cc3cccc(F)c3)NC(=O)NC1=O)C2
Ki [1]: 0.2 nM | Activity [2]: 873 nM

CCN1CCN(/C(=N\O)c2ccc(C#C[C@]3(CN4Cc5ccc(OC)cc5C4=O)NC(=O)NC3=O)cn2)CC1
Ki [1]: 0.18 nM | Activity [2]: 87 nM

CCN1CCN(Cc2ccc(C#C[C@]3(CN4Cc5ccc(OC)cc5C4=O)NC(=O)NC3=O)cc2)CC1
Ki [1]: 0.29 nM | Activity [2]: 239 nM

COc1ccc2c(c1)C(=O)N(C[C@@]1(C#Cc3ccccc3)NC(=O)NC1=O)C2
Ki [1]: 0.14 nM | Activity [2]: 784 nM

COc1ccc2c(c1)C(=O)N(C[C@@]1(C#Cc3ccc4[nH]cnc4c3)NC(=O)NC1=O)C2
Ki [1]: 0.6 nM | Activity [2]: 211 nM

COc1ccc2c(c1)C(=O)N(C[C@@]1(C#Cc3ccccc3F)NC(=O)NC1=O)C2
Ki [1]: 0.13 nM | Activity [2]: 617 nM

COc1ccc2c(c1)C(=O)N(C[C@@]1(C#Cc3ccc(F)cc3)NC(=O)NC1=O)C2
Ki [1]: 0.26 nM | Activity [2]: 1675 nM

COc1ccc2c(c1)C(=O)N(C[C@@]1(C#Cc3ccc(/C(=N/O)N4CCN(C)CC4)cc3)NC(=O)NC1=O)C2
Ki [1]: 0.22 nM | Activity [2]: 33 nM

COc1ccc2c(c1)C(=O)N(C[C@@]1(C#Cc3ccc4cnn(C)c4c3)NC(=O)NC1=O)C2
Ki [1]: 0.52 nM | Activity [2]: 10400 nM

COc1ccc2c(c1)C(=O)N(C[C@@]1(C#Cc3ccc(-c4ncccc4O)cc3)NC(=O)NC1=O)C2
Ki [1]: 0.07 nM | Activity [2]: 117 nM

COc1ccc2c(c1)C(=O)N(C[C@@]1(C#Cc3ccc([C@H](C)N)cc3)NC(=O)NC1=O)C2
Ki [1]: 2.35 nM | Activity [2]: 621 nM

COc1ccc2c(c1)C(=O)N(C[C@@]1(C#Cc3cccc(C#N)c3)NC(=O)NC1=O)C2
Ki [1]: 0.06 nM | Activity [2]: 273 nM

COc1ccc2c(c1)C(=O)N(C[C@@]1(C#Cc3cccc(C)c3)NC(=O)NC1=O)C2
Ki [1]: 0.72 nM | Activity [2]: 5148 nM

COc1ccc(C#C[C@]2(CN3Cc4ccc(OC)cc4C3=O)NC(=O)NC2=O)cc1
Ki [1]: 0.41 nM | Activity [2]: 1332 nM

COc1ccc2c(c1)C(=O)N(C[C@@]1(C#Cc3ccc(C(=O)NC4CC4)cc3)NC(=O)NC1=O)C2
Ki [1]: 2.55 nM | Activity [2]: 487 nM

COc1ccc2c(c1)C(=O)N(C[C@@]1(C#Cc3ccccc3C)NC(=O)NC1=O)C2
Ki [1]: 2 nM | Activity [2]: 3142 nM

COc1ccc2c(c1)C(=O)N(C[C@@]1(C#Cc3cccc(C(N)=O)c3)NC(=O)NC1=O)C2
Ki [1]: 0.85 nM

COc1ccc2c(c1)C(=O)N(C[C@@]1(C#Cc3cccc(C(C)C)c3)NC(=O)NC1=O)C2
Ki [1]: 0.5 nM | Activity [2]: 19000 nM

COc1ccc2c(c1)C(=O)N(C[C@@]1(C#Cc3ccc(/C=N/O)cc3)NC(=O)NC1=O)C2
Ki [1]: 0.16 nM | Activity [2]: 167 nM

COc1ccc2c(c1)C(=O)N(C[C@@]1(C#Cc3cnc4[nH]cnc4c3)NC(=O)NC1=O)C2
Ki [1]: 0.92 nM | Activity [2]: 193 nM

COc1ccc2c(c1)C(=O)N(C[C@@]1(C#Cc3ccccc3C(N)=O)NC(=O)NC1=O)C2
Ki [1]: 2.78 nM | Activity [2]: 5311 nM

From ChEMBL document CHEMBL1287807, “Novel TNF-α converting enzyme (TACE) inhibitors as potential treatment for inflammatory diseases” (Bioorg Med Chem Lett, 2010)
